Test results taken from ChEMBL document CHEMBL4196108, “5-Aroylindoles Act as Selective Histone Deacetylase 6 Inhibitors Ameliorating Alzheimer's Disease Phenotypes” (J Med Chem, 2018).
Activity calls are given as the source filed them. The rule behind the calls is not given here.

Columns and labels:
[1] = target: T1, Protein deacetylase HDAC6 (Homo sapiens) (UniProt Q9UBN7); assay: Inhibition of HDAC6 in human SH-SY5Y cells transfected with pCAX FLAG APP and pRK5-EGFP-Tau P301L plasmids assessed as inhibition of amyloid beta (1 to 40)-induced Tau P301L mutant phosphorylation at 1 uM after 24 hrs by Western blot analysis
T1 sequence (whole entry): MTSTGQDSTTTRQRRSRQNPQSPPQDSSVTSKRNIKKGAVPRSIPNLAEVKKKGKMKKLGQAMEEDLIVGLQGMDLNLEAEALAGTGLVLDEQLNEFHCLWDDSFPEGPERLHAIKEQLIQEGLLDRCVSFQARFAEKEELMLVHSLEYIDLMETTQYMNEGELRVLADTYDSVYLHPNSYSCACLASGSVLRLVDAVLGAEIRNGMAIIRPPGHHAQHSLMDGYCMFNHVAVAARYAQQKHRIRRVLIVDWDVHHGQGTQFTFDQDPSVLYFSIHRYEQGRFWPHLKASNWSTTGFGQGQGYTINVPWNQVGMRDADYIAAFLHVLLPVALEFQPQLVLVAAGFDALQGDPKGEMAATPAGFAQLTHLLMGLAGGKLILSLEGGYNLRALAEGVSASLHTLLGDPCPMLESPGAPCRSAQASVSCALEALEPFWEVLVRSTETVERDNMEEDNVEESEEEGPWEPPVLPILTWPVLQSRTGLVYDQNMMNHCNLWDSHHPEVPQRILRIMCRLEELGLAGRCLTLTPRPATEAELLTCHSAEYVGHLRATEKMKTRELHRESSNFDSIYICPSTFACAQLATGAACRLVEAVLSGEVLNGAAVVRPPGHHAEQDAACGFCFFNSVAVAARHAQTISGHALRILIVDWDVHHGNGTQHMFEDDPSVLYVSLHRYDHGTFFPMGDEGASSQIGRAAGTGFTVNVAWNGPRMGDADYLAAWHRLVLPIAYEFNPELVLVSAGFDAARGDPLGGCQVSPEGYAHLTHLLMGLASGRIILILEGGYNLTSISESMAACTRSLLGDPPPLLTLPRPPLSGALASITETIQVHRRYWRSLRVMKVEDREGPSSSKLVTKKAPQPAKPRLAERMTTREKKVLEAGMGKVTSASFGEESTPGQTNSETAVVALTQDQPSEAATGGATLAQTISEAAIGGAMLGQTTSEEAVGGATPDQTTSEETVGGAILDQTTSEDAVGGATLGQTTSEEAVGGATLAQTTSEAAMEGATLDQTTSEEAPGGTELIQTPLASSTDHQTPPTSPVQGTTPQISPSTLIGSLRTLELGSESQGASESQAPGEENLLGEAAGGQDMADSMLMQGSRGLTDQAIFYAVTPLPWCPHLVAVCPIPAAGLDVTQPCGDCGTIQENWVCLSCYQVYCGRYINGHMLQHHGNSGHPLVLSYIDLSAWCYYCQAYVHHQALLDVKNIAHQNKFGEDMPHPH

SH-SY5Y = assay: Inhibition of APP levels in human SH-SY5Y cells transfected with pCAX FLAG APP and pRK5-EGFP-Tau P301L plasmids at 1 uM after 24 hrs by Western blot analysis; format: functional, cell-based
Outline: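 SH-SY5Y or Neuro-2a cells cotransfected 24 h with pCAX APP695 and pRK5-EGFP-Tau P301L, then treated 24 h at 1 µM. 20 µg lysate protein immunoblotted for APP and phospho-tau Ser396/Ser404. Mean ± STD of three independent experiments; Student's t-test.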

Mus musculus = assay: In vivo inhibition of HDAC6 in 3xTg-AD transgenic mouse brain hippocampal CA1 region assessed as downregulation of […] expression of beta-amyloid at 50 mg/kg, po administered daily for 3 months by immunohistochemical analysis; format: functional, organism-based
[2] = target: T2, Protein deacetylase HDAC6 (Mus musculus) (UniProt Q9Z2V5); assay: Inhibition of HDAC6 binding to HSP90 in mouse Neuro-2a cells transfected with pCAX FLAG APP and pRK5-EGFP-Tau P301L plasmids at 1 uM after 24 hrs by coimmunoprecipitation analysis; format: cell-based
T2 sequence (whole entry): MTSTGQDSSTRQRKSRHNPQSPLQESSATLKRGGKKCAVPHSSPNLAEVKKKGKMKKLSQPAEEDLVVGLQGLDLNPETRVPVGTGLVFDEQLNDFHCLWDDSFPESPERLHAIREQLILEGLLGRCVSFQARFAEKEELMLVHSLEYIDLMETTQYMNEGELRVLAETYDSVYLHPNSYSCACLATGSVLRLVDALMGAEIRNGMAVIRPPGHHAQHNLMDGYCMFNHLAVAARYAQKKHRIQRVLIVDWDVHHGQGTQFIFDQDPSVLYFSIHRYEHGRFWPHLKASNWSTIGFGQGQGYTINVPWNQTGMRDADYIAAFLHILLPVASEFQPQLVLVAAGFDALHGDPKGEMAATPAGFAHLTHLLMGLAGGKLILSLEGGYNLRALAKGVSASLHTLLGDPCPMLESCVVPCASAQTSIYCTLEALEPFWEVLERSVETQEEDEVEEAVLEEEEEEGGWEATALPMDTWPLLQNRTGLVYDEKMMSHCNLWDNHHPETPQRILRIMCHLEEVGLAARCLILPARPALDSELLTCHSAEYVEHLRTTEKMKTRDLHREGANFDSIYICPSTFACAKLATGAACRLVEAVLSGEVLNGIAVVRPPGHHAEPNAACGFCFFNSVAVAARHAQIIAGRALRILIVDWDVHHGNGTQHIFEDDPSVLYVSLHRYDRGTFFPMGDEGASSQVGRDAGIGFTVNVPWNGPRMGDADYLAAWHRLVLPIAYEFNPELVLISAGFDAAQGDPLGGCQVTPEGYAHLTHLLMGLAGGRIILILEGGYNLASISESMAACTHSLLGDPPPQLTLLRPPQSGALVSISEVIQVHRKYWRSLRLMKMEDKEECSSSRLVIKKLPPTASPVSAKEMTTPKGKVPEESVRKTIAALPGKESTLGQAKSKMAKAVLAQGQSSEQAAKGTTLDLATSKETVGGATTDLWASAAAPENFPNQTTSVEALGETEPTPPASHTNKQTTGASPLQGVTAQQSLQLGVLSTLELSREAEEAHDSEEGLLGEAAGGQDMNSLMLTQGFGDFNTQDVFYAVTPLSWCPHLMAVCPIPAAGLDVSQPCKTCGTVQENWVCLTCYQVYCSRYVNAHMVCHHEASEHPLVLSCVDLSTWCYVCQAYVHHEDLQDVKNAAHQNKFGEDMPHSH
Outline: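 SH-SY5Y and Neuro-2a cells cotransfected 24 h with APP695/Tau P301L plasmids, treated 24 h at 1 µM (ACY-1215 reference). 30 µg lysate immunoprecipitated overnight at 4 °C with anti-HDAC6 or anti-acetyl-lysine antibodies plus protein A/G beads, run on 8% SDS-PAGE, probed for Hsp90; Hsp70 by immunoblot. Three independent experiments.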

[3] = Drug uptake in Sprague-Dawley rat brain at 50 mg/kg, po after 3 hrs by HPLC-MS/MS analysis; format: ADME, organism-based; settings: read-out: Drug uptake

**Q.** With `COc1ccc(C(=O)c2ccc3c(ccn3Cc3ccc(C(=O)NO)cc3)c2)cc1` as the compound, how does the inhibition [1] read?
**A.** Its inhibition is “Active”.

**Q.** And the inhibition (SH-SY5Y)?
**A.** Its inhibition is “Active”.

**Q.** And the inhibition (Mus musculus)?
**A.** Its inhibition is “Active”.

**Q.** And the inhibition [2]?
**A.** The inhibition was “Active”.

**Q.** And the concentration at 3 h [3]?
**A.** Its concentration at 3 h is 6.3 ng/g.
